GSTO1 counter – GSTO1 inhibition, counter-screen for RBBP9 inhibitors | P78417 | recombinant GSTO1, activity-based probe fluorescence polarization | inhibition, % at 5.96 µM | actives 1.1% (n = 300,000) | AID 1974;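 active = inhibition above the campaign mean inhibition plus 3 SD, cut at about 35% in these data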;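 also: 0% = GSTO1-1 with DMSO and 100% = wells lacking GSTO1-1 enzyme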
Target sequence (P78417 whole entry, looked up): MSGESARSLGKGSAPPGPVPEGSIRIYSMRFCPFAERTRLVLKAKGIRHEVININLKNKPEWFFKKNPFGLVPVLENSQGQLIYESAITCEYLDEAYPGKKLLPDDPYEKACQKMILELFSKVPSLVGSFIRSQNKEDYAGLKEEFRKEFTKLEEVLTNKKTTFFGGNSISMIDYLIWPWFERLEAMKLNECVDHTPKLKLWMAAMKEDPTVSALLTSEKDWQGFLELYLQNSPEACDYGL
procasp7 counter – counter-screen for procaspase-3 activators: activators of human procaspase-7; P55210; recombinant procaspase-7, Ac-DEVD-pNA absorbance 405 nm; D23A/D198A/D206A triple mutant, cannot self-cleave; scale: DMSO 0, 5 µM enzyme 100; activation, % at 8.5 µM; actives 0.093% (n = 330,000);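 active = percent activation above the screen-wide mean plus 3 SD, cut at about 25% in these data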
Target sequence (P55210 whole entry D23A/D198A/D206A): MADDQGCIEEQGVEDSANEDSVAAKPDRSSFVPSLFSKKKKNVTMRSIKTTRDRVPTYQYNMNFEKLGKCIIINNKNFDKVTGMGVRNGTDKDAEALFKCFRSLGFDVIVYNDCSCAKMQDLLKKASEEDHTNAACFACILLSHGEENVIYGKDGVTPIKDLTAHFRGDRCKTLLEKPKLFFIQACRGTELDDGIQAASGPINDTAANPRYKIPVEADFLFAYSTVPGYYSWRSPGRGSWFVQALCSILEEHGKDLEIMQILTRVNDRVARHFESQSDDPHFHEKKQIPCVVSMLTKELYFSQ
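Detection: p-Nitroaniline absorbance at 405 nm, read at 0 and 120 min; system: Uncleavable procaspase-7 mutant enzyme; evaluation: % activation from two-timepoint absorbance difference, scaled to controls; times: 1 h enzyme–compound preincubation and 2 h substrate reaction, both 25 °C; buffer or medium: Zinc-free HEPES pH 7.4 with 300 mM NaCl, 0.01% Triton X-100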
EBNA-1 inhibitor – blocks EBNA-1 binding to DNA | EBNA-1 DNA binding, fluorescence polarization | inhibition, % at 14.8 µM | actives 0.34% (n = 300,000); in the data active = inhibition above about 28%
Apaf-1 inh – inhibitors of human Apaf-1 apoptosome | O14727 | reconstituted apoptosome caspase-3 activity, DEVD-Rh110 fluorescence | inhibition, % at 20 µM | actives 0.71% (n = 330,000) | AID 489030; active = inhibition of at least 40% at 20 µM;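 also: plate controls were DMSO wells for no effect and DEVD-CHO caspase inhibitor wells for full effect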
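System: Apoptosome proteins | Medium: Hepes pH 7.5 with detergent and BSA | Also added: Cytochrome c trigger plus (Z-DEVD)2-Rh110 caspase-3 substrate | Incubation: 30 min compound preincubation, 50 min activation, room temperature | Detection: Rhodamine 110 fluorescence at Ex 480/Em 540 nm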
ZTA counter – ZTA (EBV) inhibition in EBNA-1 counter-screen; P03206; ZTA-DNA binding, fluorescence polarization; inhibition, % at 11 µM; actives 0.15% (n = 320,000); in the data active = inhibition above about 33%
proCasp3 act – activates human procaspase-3; actives 0.11% (n = 330,000); P42574; recombinant procaspase-3 D3A, Ac-DEVD-pNA absorbance 405 nm; activation, % at 8.5 µM;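 active = activation above the mean of all tested compounds plus 3 SD, cut at about 21% in these data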;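 also: 0% = DMSO alone and 100% = DMSO wells spiked with extra 5 µM PC-3 D3A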
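Test system: Procaspase-3 D3A mutant; medium: Zinc-free HEPES/NaCl buffer with 0.01% Triton X-100 at pH 7.4; reagent: DEVD-pNA substrate; doses: one concentration, 8.5 µM nominal, 0.8% DMSO; times: 1 h preincubation plus 2 h reaction at 25 °C; signal: Epi-absorbance at 405 nm of released p-nitroaniline, 0 and 120 min; replicates: singlicate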
Apaf-1 inh conf – confirmation of Apaf-1 inhibitors; inhibition, % at 20 µM; shares compounds with Apaf-1 inh; reconstituted apoptosome, caspase-3 DEVD-Rh110 fluorescence; actives 25% (n = 1,800); AID 504614;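 active = mean inhibition of at least 40% at 20 µM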;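 also: plate controls were DMSO wells for no effect and DEVD-CHO caspase inhibitor control wells for full effect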
Rh110 interf inh – interferes with Rh110 fluorescence, flagging false Apaf-1 inhibitors; shares compounds with Apaf-1 inh; Rh110 fluorescence interference, quenched caspase reaction; activation (fluorescence interference), % at 20 µM; 1,800 tested, under 10 active;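 active = signal rise of 40% or more at 20 µM, treated as a fluorescence artifact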
Apaf1 inh interf – shows fluorescence interference in the Apaf-1 inhibitor assay format. shares compounds with Apaf-1 inh. AID 588538. 460 tested, under 10 active. fluorescence interference counterscreen, Apaf-1 assay format. IC50, µM; call rule not given here
Active calls of the source: *; nt = no result shown. An excerpt weighted towards active compounds, which were near 1.8% of everything screened.

SMILES	GSTO1 counter	procasp7 counter	EBNA-1 inhibitor	Apaf-1 inh	ZTA counter	proCasp3 act	Apaf-1 inh conf	Rh110 interf inh	others
COC(=O)[C@@]1(C)[C@H]2C(=O)N(C)C(=O)[C@H]2[C@H]2CN(C)C(=NC3CCCCC3)N21	nt	7	nt	10	nt	-1	nt	nt
CCN(CC)CCCN1C=C2C(=O)C(C)(OC(=O)C3CCCC3)C(=O)C(c3ccccc3)=C2C=C1CCCC(=O)OC (configuration not stated)	6	3	-6	14	-12	-3	nt	nt
O=C(CCn1c2c(c3ccccc31)CCCC2)NNC(=O)c1ccc([N+](=O)[O-])cc1	3	0	7	81*	-3	-2	85*	7	Apaf1 inh interf=>100
CN=C(C[N+](=O)[O-])NCCSCc1ccc(CN(C)C)o1	nt	-10	nt	27	nt	7	nt	nt
Cc1ccc(-c2csc3nc4c5ccccc5c(NCCCN(C)C)nn4c(=O)c23)cc1	-12	1	-5	42*	0	8	58*	12	Apaf1 inh interf=>100
Cc1ccc(-c2nc3c(Cl)cc(Cl)cc3c(=O)n2O)cc1	0	-12	-12	17	-9	-5	nt	nt
CCCCCCCNC(=O)C1(CC2CC(c3cccc(Br)c3)=NO2)CCNCC1 (configuration not stated)	0	6	3	46*	8	5	38	8
CCC[C@@H](CN1CCC[C@H]1CN1C(N)=NC[C@@H]1Cc1ccccc1)N1C[C@@H]([C@H](C)CC)N(CCCC2CCCC2)C1=N	nt	11	nt	77*	nt	-6	32	9
O=C(Cc1ccc(Br)cc1)NC1CCCc2ccccc21 (configuration not stated)	6	-1	8	13	9	5	nt	nt
O=P(CCCCCCCCCP(=O)(c1ccccc1)c1ccccc1)(c1ccccc1)c1ccccc1	-5	-7	18	53*	-2	-5	30	1
Cc1cccc(C)c1NC(=O)CN1CCN(CCCC(c2ccc(F)cc2)c2ccc(F)cc2)CC1	3	8	14	51*	-3	6	19	11
Cc1ccc(S(=O)(=O)Nc2ccc(N(C)C)cc2)cc1	7	8	-9	8	5	0	nt	nt
CCc1ccc2cccc3c2c1N=CN3C	19	-28	7	87*	-16	-10	18	-4
Cc1ccc(S(=O)(=O)N2CCCN(C)c3nc4ccccc4nc32)cc1	nt	2	nt	2	-15	2	nt	nt
CN=Cc1sc2ccccc2c1O	3	-11	7	-5	-6	-6	nt	nt
CC(C)(C)CC(=O)Nc1cc(S(=O)(=O)N2CCCCCC2)ccc1Cl	0	-7	13	2	1	-2	nt	nt
COc1cc2[nH]c(=S)n(Cc3ccccc3)c(=O)c2cc1OC	13	9	17	-8	-1	9	nt	nt
O=C(CSc1nnc(-c2ccc(Br)cc2)o1)Nc1cccc(C(=O)O)c1	-2	-7	0	-17	12	8	nt	nt
CCC1(c2ccccc2)NC(=O)N(CC(=O)Nc2cc(Cl)ccc2N2CCN(C)CC2)C1=O (configuration not stated)	nt	7	nt	58*	2	3	37	4
Cc1ccc(N(CC(O)CN2C(=O)NC(C)(C)C2=O)S(=O)(=O)c2ccc([N+](=O)[O-])cc2)cc1 (configuration not stated)	15	1	-4	15	-2	-2	nt	nt
O=C(O)c1ccccc1NCc1ccco1	1	-5	8	1	3	10	nt	nt
O=C1CC(=Nc2ccccc2)NN1c1ccccc1	20	6	6	66*	17	-1	19	8
Cc1ccc(S(=O)(=O)N2CCN(c3nc(CN4CCCC4)nc4sc(C)c(C)c34)CC2)cc1	nt	8	nt	48*	-4	5	29	15
CN1CCN(c2ccc(NC(=O)c3cc([N+](=O)[O-])ccc3N3CCOCC3)cc2)CC1	-1	-4	-2	11	-8	-4	nt	nt
CC(C)c1c(C(=O)N/N=C/C2CC=CCC2)nnn1-c1nonc1N (configuration not stated)	0	-1	-33	8	0	-11	nt	nt
SMILES	GSTO1 counter	procasp7 counter	EBNA-1 inhibitor	Apaf-1 inh	ZTA counter	proCasp3 act	Apaf-1 inh conf	Rh110 interf inh	others
Cc1ccc(S(=O)(=O)N2CCC(C(=O)Nc3ccc4c(c3)OCO4)CC2)cc1	-6	-10	2	10	-12	-1	nt	nt
COc1ccc(C2=C(N)c3ccccc3C2=O)cc1	-1	9	-8	-3	2	-6	nt	nt
CCOc1cc(/C=C/c2nc3cc(C)c(C)cc3s2)ccc1OCC(=O)N1CCOCC1	-16	-1	-2	45*	16	3	17	-15
O=C1c2cc(F)ccc2-n2c1nc1ccccc1c2=O	35*	0	-1	63*	-3	1	52*	-1	Apaf1 inh interf=>100
COc1ccc2c(c1)Cc1sc(NC(=O)c3ccccc3)nc1-2	2	17	0	83*	0	-8	60*	6	Apaf1 inh interf=>100
Cc1cc(C)n2nc(SCC(=O)N(CCC#N)c3ccccc3F)nc2n1	nt	16	nt	-1	-5	-1	nt	nt
Cc1ccc(NC(=O)c2sc3ncn(CC(=O)N4CCN(c5ccccn5)CC4)c(=O)c3c2C)cc1F	-3	9	-2	1	-8	4	nt	nt
